Assay results published in ChEMBL document CHEMBL1127022, “Transformation of monoamine oxidase-B primary amine substrates into time-dependent inhibitors. Tertiary amine homologues of primary amine substrates” (J Med Chem, 1993).

What was measured:
[1] = target: T1, Amine oxidase [flavin-containing] B (Bos taurus, UniProt P56560); assay: Inactivation kinetic constant Monoamine oxidase-B from Bovine liver; conditions: cattle
T1 sequence (P56560 whole entry): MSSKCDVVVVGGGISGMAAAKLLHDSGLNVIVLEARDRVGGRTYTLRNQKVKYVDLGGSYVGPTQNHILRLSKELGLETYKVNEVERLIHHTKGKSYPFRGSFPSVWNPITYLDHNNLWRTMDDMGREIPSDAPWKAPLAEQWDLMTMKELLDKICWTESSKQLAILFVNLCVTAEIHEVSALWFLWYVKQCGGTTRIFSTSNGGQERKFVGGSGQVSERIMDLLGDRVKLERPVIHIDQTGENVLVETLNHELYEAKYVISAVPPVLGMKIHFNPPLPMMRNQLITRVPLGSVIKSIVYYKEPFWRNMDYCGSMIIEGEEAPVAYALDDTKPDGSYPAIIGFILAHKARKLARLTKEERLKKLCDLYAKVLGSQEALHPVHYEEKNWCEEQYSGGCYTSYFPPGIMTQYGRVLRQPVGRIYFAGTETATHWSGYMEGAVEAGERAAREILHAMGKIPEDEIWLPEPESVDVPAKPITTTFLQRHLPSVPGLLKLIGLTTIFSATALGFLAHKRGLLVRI
Procedure, shortened: (§1)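 Bovine liver MAO-B was added to inhibitor at various concentrations in 100 mM potassium phosphate, pH 7.40, with 2.0 mM β-mercaptoethanol or glutathione, at 25 °C. Aliquots taken over time were assayed with 0.5 mM cinnamylamine in 100 mM Tris, pH 9.0, and corrected against a no-inhibitor control. Ki and kinact came from Kitz–Wilson analysis.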

[2] = target: T1, Amine oxidase [flavin-containing] B; assay: Inhibition of Monoamine oxidase-B from Bovine liver; procedure, shortened: as §1
[3] = target: T1, Amine oxidase [flavin-containing] B; assay: Catalysis activity was calculated for Monoamine oxidase-B from Bovine liver; conditions: cattle
Procedure, shortened: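 Purified bovine liver MAO-B, with the test amine as substrate. Km and kcat were obtained by following the rate of hydrogen peroxide formation.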

Row | SMILES | kinact [1] | Ki [2] | k cat [3]
1 | CN(C)CCCCc1ccccc1 | 4.83e-05 s⁻¹ | 10 mM | –
2 | CCCCCN(C)C | 0.000267 s⁻¹ | 2.1 mM | –
3 | CN(C)CCC(=O)c1ccccc1 | 0.0288 s⁻¹ | 0.35 mM | –
4 | CN(C)CCCc1ccccc1 | 0.00717 s⁻¹ | 0.38 mM | 0.21 s⁻¹
5 | CN(C)CCc1ccccc1 | 0.128 s⁻¹ | 7.1 mM | 1.4 s⁻¹
6 | CCCNCCc1ccccc1 | 0.0767 s⁻¹ | 4 mM | –
